Rows were chosen to be rich in hits. Some 2.1% of all compounds tested hit in one or more screens of this group.
STAT3 act = IL-6 driven STAT3 reporter potentiators, primary screen, U3A cells, luciferase, luminescence, MLSCN library; IL-6 STAT3-luciferase reporter; 100% = signal with IL-6 EC80 alone; AID 871, 2007; 190,000 tested, 0.91% active; activation (% of control), % at 5.6 µM;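 active = activation above the screen-wide mean of compound activation plus 3 SD, cut at about 130% in these data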;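 note: 0% = background luminescence of wells with medium and substrate only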
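Material: STAT3-luciferase reporter U3A cells. Controls: IL-6-treated wells, 100% activation. Read-out: % activation versus median of IL-6-stimulated wells. Probe or stimulus: IL-6 stimulus at 33 ng/mL final. Timing: compound 1 h, then IL-6 6 h at 37 °C. Signal: reporter luminescence signal.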
STAT3 inh-1 = IL-6 driven STAT3 reporter inhibitors, primary screen, U3A cells, luciferase, luminescence, MLSCN library; IL-6 STAT3-luciferase reporter; host cell line lacks STAT1; inhibition, % at 5.5 µM; 190,000 tested, 0.89% active; AID 862, 2007;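 active = inhibition above the mean inhibition across all screened compounds plus 3 SD, cut at about 44% in these data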;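 note: 0% = DMSO only wells and 100% = 100 µM nifuroxazide control wells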
zVAD death inh = inhibitors of zVAD-triggered necroptosis, primary screen, L929 cells; L929 zVAD necroptosis rescue, ATP luminescence, 24 h; with zVAD 60 µM; viability rescue, % at 10 µM; 220,000 tested, 0.38% active; AID 1377, 2008;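 active = activation, scaled between plate controls, above about 75%, limit read from the data; inactive = activation under that limit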;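 note: 0% = zVAD with DMSO and 100% = DMSO alone without zVAD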
TNF death inh = inhibitors of TNF-alpha triggered necroptosis, primary screen, cell-based, Jurkat FADD-/-, single concentration. Jurkat FADD-/- TNF necroptosis rescue, ATP luminescence, 24 h; 0 = TNF only, 100 = no-TNF cells. activation (protection from cell death), % at 10 µM. 220,000 tested, 0.068% active. AID 463075, 2010;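 active = activation, meaning protection from cell death, of at least 50% relative to plate controls; inactive = activation below 50%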;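 note: necroptosis triggered by 40 ng/mL TNF-alpha added together with compound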
STAT1 blocker = STAT1 signaling inhibitors, primary screen, cell-based, HTS, luciferase reporter. 200,000 tested, 0.35% active. NIH 3T3 STAT1-luciferase reporter, IFN-gamma, luminescence. inhibition, % at 5.5 µM;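 active = inhibition above a set limit, the mean inhibition across all tested compounds plus 3 SD, cut at about 34% in these data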;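 note: 0% = IFN-gamma with DMSO and 100% = IFN-gamma with 300 µM nifuroxazide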
STAT3 inh-2 = STAT3 reporter inhibitors, retest of hits, confirmation, U3A cells, luciferase, luminescence. IL-6 STAT3 luciferase reporter; cell line lacks STAT1. AID 1265, 2008. 1,200 tested, 45% active. shares compounds with STAT3 inh-1. inhibition, % at 5.7 µM;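 active = inhibition above the hit cutoff computed for the primary STAT3 screen, cut at about 44% in these data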;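 note: 0% = IL-6 plus DMSO and 100% = IL-6 plus nifuroxazide control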
NFkB inh 2 = NF-kB reporter inhibitors in human cells, confirmation, counter-screen for STAT3 inhibitor project, cell-based, HEK293T, luciferase, TNF-alpha stimulus | 1,200 tested, 36% active | TNF-alpha induced | shares compounds with STAT3 inh-1 | inhibition, % at 5.7 µM;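 active = inhibition above the mean of solvent-only control wells plus 3 SD, cutoff set per campaign, cut at about 13% in these data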;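 note: 0% = TNF-alpha with DMSO and 100% = TNF-alpha with MG high control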
STAT1 inh STAT3c = STAT1 reporter inhibitors, IFN-gamma induced, confirmation, counter-screen for STAT3 inhibitor project, cell-based, NIH 3T3, luciferase luminescence; shares compounds with STAT3 inh-1; NIH 3T3 STAT1-luciferase reporter; inhibition, % at 5.7 µM; 1,200 tested, 27% active;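 active = inhibition above the mean plus 3 SD of solvent-only control wells, limit set per screening run, cut at about 16% in these data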;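 note: 0% = DMSO with IFN-gamma and 100% = nifuroxazide control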
* marks the source's active call; other numbers are inactive results; . = no result given.

SMILES | STAT3 act | STAT3 inh-1 | zVAD death inh | TNF death inh | STAT1 blocker | STAT3 inh-2 | NFkB inh 2 | STAT1 inh STAT3c
O=C(NCc1cccs1)c1ccc(S(=O)(=O)N2CCOCC2)cc1 | 104.4 | -3.4 | 1.9 | 0.3 | -13.5 | . | . | .
CN1\C(=C/C=C/C=C/C=[N+](C)C)C(C)(C)c2ccccc21 | 57.8 | 53.9* | -0.7 | -11.6 | 31.4 | 33.9 | 2.3 | 28.9*
CC(=O)c1c(C)[nH]c(C(=O)COC(=O)CCCOc2ccccc2)c1C | 97.3 | 8.8 | 0.3 | -0.4 | 4.1 | . | . | .
CC(C)Oc1ccc(C(=O)Nc2ccc(N(C)C)cc2)cc1 | 61.0 | 53.7* | 5.3 | -5.4 | -9.7 | 35.3 | -9.4 | -36.3
CCOC(=O)CC1C(=O)NCCN1C(=O)c1cc2c(=O)n3ccccc3nc2s1 (centres undefined) | 119.8 | -19.3 | 0.6 | 0.0 | 3.0 | . | . | .
O=C(C1CCN(S(=O)(=O)c2cccc3cccnc23)CC1)N1CCN(c2ccc(Cl)cc2)CC1 | 65.0 | 47.0* | 0.7 | -8.3 | 25.9 | 30.0 | 14.3* | 24.2*
CCOC(=O)C1=C(C)NC(SCC(N)=O)=C(C#N)C1c1cccs1 (centres undefined) | 101.3 | 3.1 | 1.0 | -0.3 | 1.6 | . | . | .
COc1cccc(C(=O)/C=C/Nc2cccc(O)c2)c1 | 14.9 | 102.1* | 0.0 | -3.8 | 19.9 | 95.5* | 13.8* | 22.5*
O=c1c2c(nc3cc(-c4ccc(F)cc4)[nH]n13)CCCC2 | 55.6 | 52.7* | 2.7 | -1.4 | -83.8 | 18.9 | -26.7 | -133.4
O=C(C1CCN(S(=O)(=O)c2cccc3cccnc23)CC1)N1CCN(c2ccccn2)CC1 | 94.5 | 11.7 | 0.2 | -3.5 | 4.7 | . | . | .
Cc1nc(-c2ccc(C(=O)Nc3ccc(F)cc3)cc2)cs1 | 57.2 | 52.5* | -0.3 | -3.2 | 5.2 | 56.7* | -1.8 | -78.1
Cc1nn(-c2ccccc2Cl)c(Cl)c1/C=N/Nc1cccc(C(=O)O)c1 | 57.4 | 50.8* | 2.0 | 0.9 | 21.2 | -7.1 | 60.9* | 45.6*
COC(=O)c1ccc(-c2nc3cc(N)ccc3o2)cc1 | 51.7 | 59.2* | 0.1 | -8.3 | 2.9 | 31.4 | 1.0 | -48.0
CCOC(=O)c1nn(-c2cccc(C)c2)c2nc(-c3ccccc3)c(C#N)c(=O)n12 | 105.1 | -5.8 | -0.4 | 1.0 | 4.2 | . | . | .
COc1ccc(C(=O)NCC(=O)OCc2ccc(Br)cc2)cc1 | 97.5 | 6.5 | . | 1.6 | -0.4 | . | . | .
Cc1cc2cc(C=O)c(Cl)nc2cc1C | 102.5 | 8.5 | 0.0 | -12.8 | -7.8 | . | . | .
CCNc1nc(SC(C(C)=O)C(C)=O)nc(N(C)C)n1 | 112.6 | -13.7 | -0.6 | -2.1 | -2.9 | . | . | .
O=C(Cn1cnc2ccccc21)Nc1ccc(SC(F)F)cc1 | 39.9 | 73.1* | 0.9 | -8.6 | 21.6 | 65.4* | 21.4* | 15.9
Cc1cccc(NC(=O)N2CCN(Cc3ccccc3)CC2)c1 | 103.1 | -1.5 | 0.5 | -0.8 | -3.3 | . | . | .
CCCCOc1ccc(C(=O)Nc2ccncc2)cc1 | 36.1 | 78.6* | -0.9 | -15.3 | 17.8 | 78.9* | 3.9 | 13.5
CC(O)Cn1nc([N+](=O)[O-])nc1N (centres undefined) | 103.9 | -3.4 | -1.2 | -0.6 | -2.1 | . | . | .
Cc1nc2ccccc2n1CC(O)COCC1CC=CCC1 (centres undefined) | 63.0 | 44.3* | -0.3 | -6.8 | 14.1 | 40.3 | -0.5 | 10.6
Cc1cc(C(=O)CSc2nc(N)cc(=O)[nH]2)c(C)n1-c1ccc(OC(F)F)cc1 | 48.7 | 64.3* | -1.6 | -6.8 | 32.1 | 74.4* | 19.0* | 24.8*
COC(=O)CNC(c1ccccc1)c1cc(Br)ccc1NC(=O)OCc1ccccc1 (centres undefined) | 98.6 | 8.5 | -0.2 | -3.2 | -1.1 | . | . | .
Brc1ccc(OCCOCCOc2cccc3cccnc23)cc1 | 124.5 | -17.9 | 0.8 | -0.5 | -4.7 | . | . | .
SMILES | STAT3 act | STAT3 inh-1 | zVAD death inh | TNF death inh | STAT1 blocker | STAT3 inh-2 | NFkB inh 2 | STAT1 inh STAT3c
CCOc1ccc(-c2c[n+]3c(n2-c2ccccc2)CCCCC3)cc1 | 51.4 | 56.5* | -0.4 | -4.7 | 28.2 | 72.5* | 5.3 | 28.0*
CC(C)Cn1c(N)c(C(=O)COC(=O)CC23CC4CC(CC(C4)C2)C3)c(=O)n(C)c1=O | 41.3 | 69.9* | -2.0 | -16.8 | 23.0 | 72.6* | 23.7* | 24.0*
COc1ccc(C2C(C(=O)c3cccs3)=C(O)C(=O)N2c2cccc(C)n2)cc1 (centres undefined) | . | . | 0.1 | -1.5 | . | . | . | .
CCOc1cccc2cc(C(=O)Nc3ccccc3-c3ccccc3)c(=O)oc12 | 97.2 | 5.5 | 1.5 | 2.2 | 11.9 | . | . | .
O=C(/C=C/Nc1ccccc1)c1ccccc1 | 46.0 | 67.3* | -0.7 | -0.1 | 33.1 | 35.6 | -4.7 | -56.6
O=C(Nc1ccccc1N1CCN(C(=O)c2ccccc2)CC1)c1cccc(Cl)c1 | . | . | -0.3 | 0.2 | . | . | . | .
c1coc(-c2nc3c4c5c(sc4ncn3n2)CCCC5)c1 | 83.9 | 21.8 | 2.1 | -0.4 | 9.4 | . | . | .
CCN(CC)c1ccc2cc(-c3nc4ccccc4[nH]3)c(=O)oc2c1 | 21.4 | 98.7* | 28.7 | -2.3 | 24.5 | 76.0* | 49.5* | 16.7*
Cc1nc(-c2ccc(NC(=O)c3ccccc3C)cc2)cs1 | 88.7 | 17.1 | 7.9 | 0.3 | -67.8 | . | . | .
COc1cccc2c1OC[C@@H](CO)[C@H]2N(C)C(=O)Nc1ccc(Cl)cc1Cl | 68.3 | 44.0* | -0.2 | -9.2 | 12.2 | 30.9 | 3.1 | 17.2*
O=C(/C=C/Nc1ccc(F)cc1Br)c1ccccc1 | 27.3 | 86.3* | 1.2 | -1.6 | 18.0 | 76.1* | 62.4* | 33.0*
COc1ccc(S(=O)(=O)N2CCc3ccccc32)cc1C(=O)Nc1cccnc1 | . | . | -0.1 | 0.4 | . | . | . | .
Cc1ccc(/C=C/C(=O)Nc2ncc(C)s2)o1 | 105.2 | -6.5 | 8.6 | 1.2 | -52.1 | . | . | .
CC(=O)c1ccc(N2CCN(C(=S)Nc3ccc(Oc4ccccc4)cc3)CC2)cc1 | 35.5 | 77.5* | 0.9 | -18.1 | 18.1 | 60.9* | 20.2* | 11.6
CC(C)Cn1c(N)c(C(=O)CSc2ccccc2)c(=O)n(C)c1=O | 62.1 | 44.8* | 0.0 | -0.4 | 0.9 | 44.0* | -4.5 | -1.1
CCC(C)(C)n1nnnc1CN1CCC(O)(c2cccc(C(F)(F)F)c2)CC1 | 100.4 | 2.8 | 0.5 | 3.6 | -4.4 | . | . | .
CCOC(=O)c1ccc(NC(=O)Cn2nnc(-c3ccccc3C)n2)cc1 | 100.8 | 3.4 | -0.5 | 1.3 | -3.5 | . | . | .
COc1ccc(-c2cc(-c3ccc(OC)cc3)[nH]n2)cc1 | 89.4 | 14.8 | 70.2 | -1.6 | -56.0 | . | . | .

Screening results deposited in PubChem by several laboratories.
